Shown are actives, neighbours in structure and some others; about 2.3% of the full set was active somewhere.
DNA FID counter: compounds displacing fluorescent DNA intercalator, primary screen, artefact control for HCV NS3 helicase inhibitor project, biochemical, FID fluorescence | DNA fluorescent intercalator displacement | inhibition, % at 7.9 µM | 0.17% of 290,000 active | AID 1845, 2009; in the data active = inhibition above about 37%;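 note: 0% = vehicle and 100% = reference compound; higher means more ethidium bromide displaced from hairpin DNA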
TRPC4 potent: positive allosteric modulators of TRPC4, primary screen, cell-based, mouse TRPC4beta, HEK293 mu-opioid, Fluo-4 calcium; AID 2227, 2009; DAMGO EC20, Fluo-4 Ca2+ flux; hits give high values; Short transient receptor potential channel 4 (Mus musculus), Q9QUQ5; 0.42% of 310,000 active; B-score at 10 µM;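 active = B-score of calcium response area above 5 SD of library B-scores, with initial fluorescence ratio within 5 SD of library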;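 note: B-score of integrated fluorescence ratio over time as area under calcium response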
Target sequence (Q9QUQ5 whole entry, looked up): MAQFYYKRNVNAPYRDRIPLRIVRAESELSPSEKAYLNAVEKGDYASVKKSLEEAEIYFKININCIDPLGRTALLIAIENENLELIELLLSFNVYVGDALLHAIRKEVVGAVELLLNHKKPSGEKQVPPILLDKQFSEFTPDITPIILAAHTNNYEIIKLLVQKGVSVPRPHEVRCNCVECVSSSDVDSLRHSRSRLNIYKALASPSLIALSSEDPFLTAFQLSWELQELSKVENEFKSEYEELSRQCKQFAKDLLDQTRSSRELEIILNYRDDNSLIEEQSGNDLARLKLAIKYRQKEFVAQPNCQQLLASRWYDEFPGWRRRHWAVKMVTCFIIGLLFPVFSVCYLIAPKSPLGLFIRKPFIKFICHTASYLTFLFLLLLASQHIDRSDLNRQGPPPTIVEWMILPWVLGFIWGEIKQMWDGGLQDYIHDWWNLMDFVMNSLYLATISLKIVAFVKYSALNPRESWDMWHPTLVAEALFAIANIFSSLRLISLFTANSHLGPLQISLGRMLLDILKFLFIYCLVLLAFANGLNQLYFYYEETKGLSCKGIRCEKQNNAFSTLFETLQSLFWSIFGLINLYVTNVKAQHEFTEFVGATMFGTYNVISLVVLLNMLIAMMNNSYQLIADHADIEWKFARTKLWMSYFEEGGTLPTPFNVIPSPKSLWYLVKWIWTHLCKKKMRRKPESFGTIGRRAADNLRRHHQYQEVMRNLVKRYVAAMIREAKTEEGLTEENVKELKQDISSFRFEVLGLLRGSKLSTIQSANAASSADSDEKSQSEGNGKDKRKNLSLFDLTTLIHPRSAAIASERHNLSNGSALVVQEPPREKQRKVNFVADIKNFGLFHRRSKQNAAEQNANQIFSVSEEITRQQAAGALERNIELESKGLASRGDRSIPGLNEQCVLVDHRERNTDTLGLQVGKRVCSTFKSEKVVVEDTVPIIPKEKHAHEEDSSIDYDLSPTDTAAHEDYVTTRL
TRPC6 inhibitor: mouse TRPC6 channel inhibitors, primary screen, cell-based, HEK293, membrane potential dye | ACh-evoked depolarization; hits give low values | 1.1% of 310,000 active | AID 2553, 2010 | B-score at 10 µM;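 active = B-score under library mean minus 3 SD, initial fluorescence not abnormally high, positive integrated signal ratio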;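 note: B-score derived from integrated fluorescence ratio over the kinetic read; more negative B-score means stronger inhibition of depolarization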
TRPC4 inh: inhibitors of mouse TRPC4 channel, primary screen, Fluo4 calcium, HEK293 TRPC4beta/mu-opioid cells | AID 2247, 2010 | 0.39% of 300,000 active | DAMGO-evoked Fluo4 calcium flux; hits give low values | B-score at 10 µM;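 active = B-score over 3 SD under the library average, no early fluorescence shift, positive overall ratio signal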
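System: stable TRPC4beta/mu-opioid receptor HEK293 cells; Dosing: single-point compound dosing; Measured by: Fluo4 Ca2+ flux fluorescence; Read-out basis: per-well B score of integrated baseline-normalized Fluo4 ratio.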
TRPC4 act: activators of mouse TRPC4 channel, primary screen, Fluo4 calcium, HEK293 TRPC4beta/mu-opioid cells. AID 2237, 2010. Fluo4 calcium fluorescence; hits give high values. 0.49% of 310,000 active. Short transient receptor potential channel 4 (Mus musculus), Q9QUQ5. B-score at 10 µM;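 active = B-score above 5 SD of library B-scores, and initial fluorescence ratio not above library mean plus 5 SD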;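 note: positive B-score marks a calcium rise read as TRPC4 activation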
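Assay system – TRPC4beta and mu-opioid receptor HEK293 stable cells · Measured by – Fluo4 fluorescence, kinetic · Schedule – dye loading 45 min room temperature, 110 s kinetic read · Read-out – B-scored integrated calcium fluorescence ratio · Controls – buffer and maximal DAMGO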
TRPC6 act: mouse TRPC6 channel activators, primary screen, cell-based, HEK293, membrane potential dye | Short transient receptor potential channel 6 (Mus musculus), Q61143 | HEK293-TRPC6 membrane potential dye fluorescence; hits give high values | B-score at 10 µM | 0.13% of 310,000 active | AID 2550, 2010;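 active = B-score of the integrated fluorescence ratio above library mean plus 3 SD, and starting fluorescence ratio within library mean plus 5 SD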;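 note: higher score means more depolarization so channel activation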
TRPC4 spec 2: second selectivity test of TRPC6 inhibitors: effect on mouse TRPC4 | 42% of 920 active | inhibition, % at 10 µM | AID 2776 | shares compounds with TRPC6 inhibitor | HEK293 TRPC4/MOR, membrane potential dye fluorescence; channel activated by saturating DAMGO dose;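 active = compounds whose fluorescence signal differed from control wells by over 3 SD, either direction, in both duplicate plates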
TRPC4 spec: mouse TRPC4 modulation by TRPC6 hits, confirmation, selectivity assay for TRPC6 inhibitor project, cell-based, HEK293 TRPC4/mu-opioid, membrane potential dye; membrane potential fluorescence; 61% of 920 active; activity change, negative = inhibition, % at 10 µM; shares compounds with TRPC6 inhibitor;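 active = rise or fall in signal beyond 3 SD of buffer-only wells in both replicate plates, either sign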;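 note: integrated kinetic ratio of fluorescence range over baseline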
HEK293 MPD ctr 2-1: nonspecific membrane potential effects, parental HEK293, confirmation, counter-screen for TRPC6 inhibitor project, cell-based, second counter screen. shares compounds with TRPC6 inhibitor. parental HEK293 membrane potential dye fluorescence; maximal acetylcholine challenge after compound addition. signal change vs control, % at 10 µM. 31% of 920 active. AID 2779, 2010;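 active = membrane potential signal moving either way by over 3 SD of the maximum-effect control, in both duplicate plates, meaning non-specific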
HEK293 MPD ctr-1: membrane potential modulation in parental HEK293, confirmation, counter-screen for TRPC6 inhibitor project, cell-based; shares compounds with TRPC6 inhibitor; parental HEK293 membrane potential dye fluorescence; membrane potential signal change, % at 10 µM; 60% of 920 active; AID 2780, 2010;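 active = membrane potential signal shifting up or down by more than 3 SD of buffer-only wells, on both duplicate plates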
HEK293 MPD ctr-2: parental HEK293 membrane potential modulation, confirmation, counter-screen for TRPC6 modulator project, cell-based; shares compounds with TRPC6 inhibitor; membrane potential dye fluorescence; membrane potential signal change, % at 10 µM; 51% of 2,400 active; AID 488924, 2010;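 active = membrane potential signal moves up or down beyond 5 SD from buffer-only wells, on both duplicate plates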
HEK293 MPD ctr 2-2: second counter-screen for TRPC6 modulators: effect in parental HEK293 cells. shares compounds with TRPC6 inhibitor. 14% of 2,400 active. membrane potential dye fluorescence; after compound, maximal acetylcholine stimulation. inhibition, % at 10 µM;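 active = membrane potential signal drops by more than 5 SD from the mean control signal, in both duplicate plates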;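 note: plate controls were acetylcholine ECmax control wells for no effect and buffer only wells for full effect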
TRPC4 ctr mod: TRPC4 modulation by TRPC6 hit compounds, confirmation, selectivity assay for TRPC6 modulator project, cell-based, HEK293 TRPC4/mu-opioid, membrane potential dye, mouse; shares compounds with TRPC6 inhibitor; AID 488927, 2010; percent change from control (negative = decrease, positive = increase), % at 10 µM; 69% of 2,400 active; membrane potential fluorescence;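 active = membrane potential signal moved up or down beyond 5 SD of buffer control wells, in both duplicate plates, actives on both sides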;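 note: plate controls were assay buffer wells for no effect and DAMGO maximal-effect wells for full effect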
TRPC4 ctr inh 2: mouse TRPC4 off-target activity of TRPC6 modulators, second screen. shares compounds with TRPC6 inhibitor. HEK293 TRPC4/mu-opioid, membrane potential dye fluorescence; stimulated with maximal-effect DAMGO. inhibition, % at 10 µM. 55% of 2,400 active;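 active = drop in membrane potential signal beyond 5 SD of the control wells in both duplicate plates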;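 note: TRPC4 counter screen for TRPC6 hits run under conditions tuned for TRPC6 not TRPC4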
TRPC6 block conf: mouse TRPC6 channel inhibitors, confirmation, HEK293 cells, membrane potential dye, duplicate. shares compounds with TRPC6 inhibitor. 43% of 3,300 active. AID 488960, 2010. ACh-evoked depolarization. inhibition, % at 10 µM;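 active = fluorescence ratio falls more than 5 SD below the full-stimulation control mean, in both duplicate runs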;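 note: integrated fluorescence ratio of peak minus minimum over baseline after agonist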
TRPC6 act confirm: mouse TRPC6 channel activators, confirmation, HEK293 cells, membrane potential dye, duplicate | HEK293-TRPC6 membrane potential dye fluorescence, FDSS | shares compounds with TRPC6 inhibitor | activation, % at 10 µM | AID 488961, 2010 | 11% of 2,800 active;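 active = ratio signal rise beyond 5 SD above unstimulated control wells' mean, seen in both duplicate runs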;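 note: plate controls were buffer EC0 wells for no effect and acetylcholine ECmax response for full effect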
* hit, by the source's call; i = inactive; · = no result given.

SMILES | DNA FID counter | TRPC4 potent | TRPC6 inhibitor | TRPC4 inh | TRPC4 act | TRPC6 act | HEK293 MPD ctr-2 | HEK293 MPD ctr 2-2 | TRPC4 ctr mod | TRPC4 ctr inh 2 | TRPC6 block conf | TRPC6 act confirm | others
Cc1ccc(C(=O)Nc2cccc(C(=O)NC3CCCC3)c2)cc1 | -34 | i | i | i | i | i | · | · | · | · | · | ·
Nc1nonc1C(=O)NCCN=Cc1cc(Cc2ccccc2)cc(Br)c1O | 1 | i | i | i | i | i | · | · | · | · | · | ·
O=C(CCNS(=O)(=O)c1ccc2[nH]c(=O)oc2c1)Nc1ccccc1 | 0 | i | i | i | i | i | · | · | · | · | · | ·
Cc1ccc(-c2nn3c(C)nnc3s2)cc1NC(=O)c1cccnc1 | -8 | i | -9.7* | i | i | i | -244%* | i | -43%* | 40%* | i | i
NS(=O)(=O)c1cc(C(=O)NC2CCSc3ccccc32)ccc1Cl (configuration not stated) | -10 | i | i | i | i | 13* | 122%* | i | 32%* | i | i | 70%*
COC(=O)c1sccc1NC(=O)c1ccc(OC)cc1 | -7 | i | i | i | i | i | · | · | · | · | · | ·
COc1ccccc1CNS(=O)(=O)c1c(C(=O)N2CCCCC2)c(C)n(C)c1C | -33 | i | i | i | i | i | · | · | · | · | · | ·
C=CCNC(=O)c1ccc([N+](=O)[O-])c(Cl)c1 | 0 | i | i | i | i | i | · | · | · | · | · | ·
Cc1nn(CC(=O)N2CCN(c3cccc(C(F)(F)F)c3)CC2)c(=O)c2cccn12 | -42 | i | i | i | i | i | · | · | · | · | · | ·
O=C(COc1ccccc1Cl)N1CCc2ccccc21 | -11 | i | i | i | i | i | · | · | · | · | · | ·
N=c1c2c(n(Cc3ccccc3)c3c1CCC3)CCC2 | -4 | i | -7.6* | -6* | i | i | · | · | · | · | 65%* | i | TRPC4 spec 2=68%*;TRPC4 spec=-24%*;HEK293 MPD ctr 2-1=20%*;HEK293 MPD ctr-1=-394%*
COc1ccc2c(COC(=O)CCS(=O)(=O)c3ccc(C)cc3)cc(=O)oc2c1 | · | i | -5.3* | i | i | i | i | i | i | i | i | i
CCOc1cc(C2Nc3cccc4cccc(c34)N2)ccc1O | -1 | i | -5.9* | i | i | i | -122%* | i | -28%* | 57%* | 41%* | i
CCOc1ccc(Nc2nc(NCC3CCCO3)c3ccccc3n2)cc1 (configuration not stated) | 39* | i | -9.6* | -5* | i | i | · | · | · | · | i | i | TRPC4 spec 2=56%*;TRPC4 spec=-17%*;HEK293 MPD ctr 2-1=i;HEK293 MPD ctr-1=-150%*
N#CC(c1cccc(Cl)c1)c1ccc2c(C(F)(F)F)cc(C(F)(F)F)nc2n1 (configuration not stated) | 2 | i | -10* | i | i | i | · | · | · | · | 75%* | i | TRPC4 spec 2=i;TRPC4 spec=0.8%*;HEK293 MPD ctr 2-1=i;HEK293 MPD ctr-1=0.4%*
O=C1NC(Cc2c[nH]c3ccccc23)C(=O)N1CCOc1ccc(F)cc1 (configuration not stated) | -2 | i | i | i | i | i | · | · | · | · | · | ·
Nc1nccnc1C(=O)OCC(=O)c1ccc[nH]1 | · | i | i | i | i | i | · | · | · | · | · | ·
CN1CCN(c2ccccc2/C=C2/C(=O)Nc3ccccc32)CC1 | 7 | i | -5* | i | i | i | 120%* | i | 46%* | 72%* | i | ·
Cc1ccsc1C(=O)N1CCN(c2ncc(C(F)(F)F)cc2Cl)CC1 | -36 | i | i | i | i | i | · | · | · | · | · | ·
CCOC(=O)C1CCCN(C(=O)c2sc3nc(C)nc(N(CC)CC)c3c2C)C1 (configuration not stated) | -41 | i | -5.2* | i | i | i | 110%* | i | 22%* | 36%* | 38%* | ·
Cc1ccc(S(=O)(=O)NCCNC(=O)c2ccccc2)cc1 | -5 | i | i | i | i | i | · | · | · | · | · | ·
Oc1ccc(CCNc2c3ccccc3nc3ccccc23)cc1O | 39* | i | -5* | i | i | i | -92%* | i | -14%* | i | i | i

Assay outcomes deposited in PubChem BioAssay by several laboratories.
